How the values were obtained:
[1] = target: T1, Calpain-1 catalytic subunit (Homo sapiens, UniProt P07384); assay: Inhibition of human erythrocyte full length Cal1 using (DABCYL)TPLK-SPPSPR-(EDANS) as substrate after 20 min by FRET assay
T1 sequence (P07384 whole entry): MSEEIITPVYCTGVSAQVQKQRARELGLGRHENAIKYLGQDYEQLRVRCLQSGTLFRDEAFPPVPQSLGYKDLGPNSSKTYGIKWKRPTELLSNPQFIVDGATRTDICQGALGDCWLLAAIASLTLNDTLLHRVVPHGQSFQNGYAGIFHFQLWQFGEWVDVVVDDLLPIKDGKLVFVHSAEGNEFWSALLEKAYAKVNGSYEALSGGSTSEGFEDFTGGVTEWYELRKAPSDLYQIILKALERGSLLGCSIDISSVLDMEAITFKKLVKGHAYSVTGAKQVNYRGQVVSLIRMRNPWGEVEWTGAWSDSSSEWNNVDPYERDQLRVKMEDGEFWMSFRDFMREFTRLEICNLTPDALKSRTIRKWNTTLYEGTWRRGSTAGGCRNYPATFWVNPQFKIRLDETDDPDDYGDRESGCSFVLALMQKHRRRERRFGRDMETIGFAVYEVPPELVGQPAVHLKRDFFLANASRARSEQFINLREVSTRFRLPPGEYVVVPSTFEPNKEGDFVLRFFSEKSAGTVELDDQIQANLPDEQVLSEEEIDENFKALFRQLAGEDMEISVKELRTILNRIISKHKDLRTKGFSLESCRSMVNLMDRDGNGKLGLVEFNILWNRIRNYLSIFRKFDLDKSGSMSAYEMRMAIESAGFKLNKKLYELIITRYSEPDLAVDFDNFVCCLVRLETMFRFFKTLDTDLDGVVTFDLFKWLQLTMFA

Papain = target: T2, Papain (Carica papaya, UniProt P00784); assay: Inhibition of papain after using SucLLVYAMC as substrate by FRET assay
T2 sequence (P00784 whole entry): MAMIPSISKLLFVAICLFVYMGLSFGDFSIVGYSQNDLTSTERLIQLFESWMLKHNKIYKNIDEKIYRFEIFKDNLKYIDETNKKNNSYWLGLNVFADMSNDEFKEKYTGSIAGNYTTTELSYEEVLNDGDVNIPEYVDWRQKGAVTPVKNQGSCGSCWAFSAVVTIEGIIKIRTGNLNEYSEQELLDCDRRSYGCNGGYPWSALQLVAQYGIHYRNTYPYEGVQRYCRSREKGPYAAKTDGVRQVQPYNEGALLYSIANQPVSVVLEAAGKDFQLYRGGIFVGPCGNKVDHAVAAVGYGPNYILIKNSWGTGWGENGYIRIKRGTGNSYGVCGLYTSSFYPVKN
Summary of the method: (§1)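 Enzyme (full-length porcine calpain 156 nM, with 1 mM CaCl2; or papain 236 pM) in 50 mM HEPES pH 7.6, 100 mM NaCl, 1 mM TCEP, 30 μM Suc-LLVY-AMC, inhibitor 0.5–50 μM; organic solvent <2 %, 30 °C. AMC release followed over time (Ex 346/Em 444 nm). Inhibition constants from varied enzyme and inhibitor concentrations; mean ± S.D. of triplicates.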

[2] = target: T3, Calpain-1 catalytic subunit (Sus scrofa, UniProt P35750); assay: Inhibition of pig full length Cal1 after using SucLLVYAMC as substrate by FRET assay; summary of the method: as §1
T3 sequence (P35750 whole entry): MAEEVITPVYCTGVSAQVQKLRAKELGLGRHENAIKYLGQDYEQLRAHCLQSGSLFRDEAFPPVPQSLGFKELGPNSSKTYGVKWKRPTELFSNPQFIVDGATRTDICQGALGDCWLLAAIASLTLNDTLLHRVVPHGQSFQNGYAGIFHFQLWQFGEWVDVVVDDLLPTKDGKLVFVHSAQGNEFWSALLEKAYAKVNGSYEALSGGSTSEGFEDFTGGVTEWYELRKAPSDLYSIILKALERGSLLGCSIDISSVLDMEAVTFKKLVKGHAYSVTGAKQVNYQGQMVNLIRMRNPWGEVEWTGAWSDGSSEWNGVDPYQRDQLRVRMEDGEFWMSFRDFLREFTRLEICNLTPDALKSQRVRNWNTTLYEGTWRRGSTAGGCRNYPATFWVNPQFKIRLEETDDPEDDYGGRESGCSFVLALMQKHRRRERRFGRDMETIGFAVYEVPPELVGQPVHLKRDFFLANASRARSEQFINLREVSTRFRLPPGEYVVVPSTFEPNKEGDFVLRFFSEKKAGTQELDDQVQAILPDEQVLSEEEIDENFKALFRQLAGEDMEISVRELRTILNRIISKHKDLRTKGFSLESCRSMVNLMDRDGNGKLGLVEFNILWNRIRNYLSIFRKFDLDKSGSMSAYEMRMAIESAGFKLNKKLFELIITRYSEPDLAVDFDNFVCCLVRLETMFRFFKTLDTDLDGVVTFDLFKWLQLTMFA

[3] = target: T4, Calpain-1 catalytic subunit (Rattus norvegicus) (UniProt P97571); assay: Binding affinity to recombinant rat […] Cal1 catalytic domain expressed in Escherichia coli BL21(DE3) assessed as modification of active site cysteine at 1 uM by LC-MS/MS analysis
T4 sequence (whole entry): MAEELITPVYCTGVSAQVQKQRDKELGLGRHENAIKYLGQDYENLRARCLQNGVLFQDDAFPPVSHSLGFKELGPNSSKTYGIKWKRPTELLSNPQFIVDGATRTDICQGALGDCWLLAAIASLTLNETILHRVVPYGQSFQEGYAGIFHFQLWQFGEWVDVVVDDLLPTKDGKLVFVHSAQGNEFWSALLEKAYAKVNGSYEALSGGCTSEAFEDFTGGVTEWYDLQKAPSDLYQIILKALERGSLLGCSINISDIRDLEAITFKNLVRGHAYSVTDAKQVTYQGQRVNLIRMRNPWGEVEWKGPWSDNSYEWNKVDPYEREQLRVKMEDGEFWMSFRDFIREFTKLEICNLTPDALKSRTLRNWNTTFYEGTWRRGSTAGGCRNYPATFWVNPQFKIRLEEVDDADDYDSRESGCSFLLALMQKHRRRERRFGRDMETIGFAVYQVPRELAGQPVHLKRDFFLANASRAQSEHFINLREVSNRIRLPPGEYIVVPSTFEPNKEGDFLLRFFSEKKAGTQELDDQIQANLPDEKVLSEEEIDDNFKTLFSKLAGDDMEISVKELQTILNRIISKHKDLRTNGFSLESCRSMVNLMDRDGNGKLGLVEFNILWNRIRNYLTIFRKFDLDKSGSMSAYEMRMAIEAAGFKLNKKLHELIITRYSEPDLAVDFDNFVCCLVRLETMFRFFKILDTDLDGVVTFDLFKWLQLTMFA

Row | IC50 [1] | SMILES | Ki (Papain) | Ki [2] | Activity [3]
1 | 150 nM | CC(C)C[C@H](NC(=O)[C@H]1O[C@@H]1C(=O)O)C(=O)NCCCCNS(=O)(=O)c1ccc(F)cc1 |  |  | 
2 | 100 nM | CC(C)C[C@H](NC(=O)[C@H]1O[C@@H]1C(=O)O)C(=O)NCCCCNC(=O)CCCCC1CCSS1 (stereo partly specified) |  |  | 
3 | > 1000 nM | O=C(NCc1cn(-c2cc(C(F)(F)F)cc(C(F)(F)F)c2)nn1)[C@H](Cc1cscn1)NC(=O)[C@H]1O[C@@H]1C(=O)O |  |  | 
4 | > 1000 nM | NS(=O)(=O)c1ccc(-n2cc(CNC(=O)[C@H](Cc3cscn3)NC(=O)[C@H]3O[C@@H]3C(=O)O)nn2)cc1 |  |  | 
5 | > 1000 nM | O=C(NCc1cn(-c2c(F)cccc2F)nn1)[C@H](Cc1cscn1)NC(=O)[C@H]1O[C@@H]1C(=O)O |  |  | 
6 |  | CC(C)C[C@H](NC(=O)[C@H]1O[C@@H]1C(=O)O)C(=O)Nc1nc(-c2ccc(F)cc2)cs1 | 1.62 µM |  | Dose-dependent effect
7 | 100 nM | CC(C)C[C@H](NC(=O)[C@H]1O[C@@H]1C(=O)O)C(=O)NCCCCNC(=O)CCCC[C@@H]1SC[C@@H]2NC(=O)N[C@@H]21 |  |  | 
8 | > 1000 nM | Cc1cc(C)c(-n2cc(CNC(=O)[C@H](Cc3cscn3)NC(=O)[C@H]3O[C@@H]3C(=O)O)nn2)c(C)c1 |  |  | 

Row | SMILES | IC50 [1] | Ki (Papain) | Ki [2] | Activity [3]
9 | O=C(Nc1nc(-c2ccc(F)cc2)cs1)[C@H](Cc1cscn1)NC(=O)[C@H]1O[C@@H]1C(=O)O | 100 nM | 5.31 µM | 2.59 µM | 
10 | CC(C)C[C@H](NC(=O)[C@H]1O[C@@H]1C(=O)O)C(=O)NCCCCN=C(N)N [E-64] | 100 nM | 5.08 µM | 3.96 µM | Dose-dependent effect

— ChEMBL document CHEMBL2407090, “Design, synthesis, and optimization of novel epoxide incorporating peptidomimetics as selective calpain inhibitors” (J Med Chem, 2013)
